According to ChEMBL document CHEMBL1143542, “Structure-activity relationships of bivalent aminoglycosides and evaluation of their microbiological activities” (2005):
Values after ≈ are worked out from the molar mass of the structure shown.

How the values were obtained:
Pseudomonas aeruginosa [1] = assay: Susceptibility testing against Pseudomonas aeruginosa PAE_NUH21; S=Susceptible; assay type: functional
Pseudomonas aeruginosa [2] = assay: Susceptibility testing against Pseudomonas aeruginosa PAE_NUH19; S=Susceptible; assay type: functional
Pseudomonas aeruginosa [3] = assay: (§1) Susceptibility testing against Pseudomonas aeruginosa PAE_NUH06; R=Resistant; assay type: functional
Pseudomonas aeruginosa [4] = assay: Susceptibility testing against Pseudomonas aeruginosa PAE_NUH20; S=Susceptible; assay type: functional
Pseudomonas aeruginosa [5] = assay: (§2) Susceptibility testing against Pseudomonas aeruginosa PAE_NUH03; R=Resistant; assay type: functional
Pseudomonas aeruginosa [6] = assay: Susceptibility testing against Pseudomonas aeruginosa PAE_NUH18; S=Susceptible; assay type: functional
Pseudomonas aeruginosa [7] = assay: Susceptibility testing against Pseudomonas aeruginosa PAE_NUH22; S=Susceptible; assay type: functional
Pseudomonas aeruginosa [8] = assay: Minimum inhibitory concentration against Pseudomonas aeruginosa ATCC 27853; assay type: functional
In short: (§3)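 Broth microdilution following CLSI M100-S12. Stocks were 10 mg/mL in water, diluted in Mueller–Hinton broth to a top level of 128, then serially 2-fold in plates. Bacteria in cation-adjusted Mueller–Hinton broth were mixed 1:1 with drug and incubated 16–20 h at 35 °C. MIC was the lowest concentration with no visible growth. Run in duplicate with no-antibiotic and no-inoculum (sterility) controls.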

Escherichia coli = assay: In vitro minimum inhibitory concentration against Escherichia coli ATCC 25922; Range is 0.25-1; assay type: functional
Pseudomonas aeruginosa [9] = assay: Susceptibility testing against Pseudomonas aeruginosa PAE_NUH25; S=Susceptible; assay type: functional
Staphylococcus aureus [10] = assay: In vitro minimum inhibitory concentration against Staphylococcus aureus MRSA 3359; assay type: functional; in short: as §3
Pseudomonas aeruginosa [11] = assay: (§4) Susceptibility testing against Pseudomonas aeruginosa PAE_NUH04; R=Resistant; assay type: functional
Pseudomonas aeruginosa [12] = assay: Minimum inhibitory concentration against Pseudomonas aeruginosa ATCC 27853; Range is 0.25-1; assay type: functional
Pseudomonas aeruginosa [13] = assay: Susceptibility testing against Pseudomonas aeruginosa PAE_NUH07; S=Susceptible; assay type: functional
In short: (§5)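 Disk diffusion susceptibility profiling against a panel of empirically used antipseudomonal antibiotics. Each strain was categorised as susceptible (S) or intermediate (I).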

Pseudomonas aeruginosa [14] = assay: (§6) Susceptibility testing against Pseudomonas aeruginosa PAE_NUH01; R=Resistant; assay type: functional
Pseudomonas aeruginosa [15] = assay: (§7) Susceptibility testing against Pseudomonas aeruginosa PAE_NUH05; R=Resistant; assay type: functional
Pseudomonas aeruginosa [16] = assay: (§8) Susceptibility testing against Pseudomonas aeruginosa PAE_NUH23; R=Resistant; assay type: functional
Pseudomonas aeruginosa [17] = assay: Susceptibility testing against Pseudomonas aeruginosa PAE_NUH17; S=Susceptible; assay type: functional
Enterococcus faecalis = assay: In vitro minimum inhibitory concentration against Enterococcus faecalis 29212; range is 8-32 ug/ml; assay type: functional; in short: as §3
Pseudomonas aeruginosa [18] = assay: (§9) Susceptibility testing against Pseudomonas aeruginosa PAE_NUH02; R=Resistant; assay type: functional
Pseudomonas aeruginosa [19] = assay: Minimum inhibitory concentration against Pseudomonas aeruginosa PAO-1; Range is 0.25-1; assay type: functional
Staphylococcus aureus [20] = assay: In vitro minimum inhibitory concentration against Staphylococcus aureus ATCC 29213; Range is 0.12-1; assay type: functional
Pseudomonas aeruginosa [21] = assay: Susceptibility testing against Pseudomonas aeruginosa PAE_NUH24; S=Susceptible; assay type: functional
Pseudomonas aeruginosa [22] = assay: Susceptibility testing against Pseudomonas aeruginosa PAE_NUH19; R=Resistant; assay type: functional, organism-based
In short: (§10)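 Disk diffusion susceptibility profiling of P. aeruginosa reference and clinical isolates against empirically used antipseudomonal antibiotics. Each isolate was categorised as susceptible, intermediate or resistant.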

Pseudomonas aeruginosa [23] = assay: as §8; assay type: functional, organism-based; in short: as §10
Pseudomonas aeruginosa [24] = assay: Susceptibility testing against Pseudomonas aeruginosa PAE_NUH20; R=Resistant; assay type: functional, organism-based; in short: as §10
Pseudomonas aeruginosa [25] = assay: as §2; assay type: functional, organism-based; in short: as §10
Pseudomonas aeruginosa [26] = assay: as §7; assay type: functional, organism-based; in short: as §10
Pseudomonas aeruginosa [27] = assay: as §9; assay type: functional, organism-based; in short: as §10
Pseudomonas aeruginosa [28] = assay: Susceptibility testing against Pseudomonas aeruginosa PAE_NUH18; R=Resistant; assay type: functional, organism-based; in short: as §10
Pseudomonas aeruginosa [29] = assay: Susceptibility testing against Pseudomonas aeruginosa PAE_NUH17; R=Resistant; assay type: functional, organism-based; in short: as §10
Pseudomonas aeruginosa [30] = assay: Susceptibility testing against Pseudomonas aeruginosa PAE_NUH07; R=Resistant; assay type: functional, organism-based; in short: as §10
Pseudomonas aeruginosa [31] = assay: Susceptibility testing against Pseudomonas aeruginosa PAE_NUH21; I=Intermediate; assay type: functional, organism-based; in short: as §5
Pseudomonas aeruginosa [32] = assay: Susceptibility testing against Pseudomonas aeruginosa PAE_NUH22; R=Resistant; assay type: functional, organism-based; in short: as §10
Pseudomonas aeruginosa [33] = assay: Susceptibility testing against Pseudomonas aeruginosa PAE_NUH25; R=Resistant; assay type: functional, organism-based; in short: as §10
Pseudomonas aeruginosa [34] = assay: Susceptibility testing against Pseudomonas aeruginosa PAE_NUH24; R=Resistant; assay type: functional, organism-based; in short: as §10
Pseudomonas aeruginosa [35] = assay: as §1; assay type: functional, organism-based; in short: as §10
Pseudomonas aeruginosa [36] = assay: as §6; assay type: functional, organism-based; in short: as §10
Pseudomonas aeruginosa [37] = assay: as §4; assay type: functional, organism-based; in short: as §10
Pseudomonas aeruginosa [38] = assay: Susceptibility testing against Pseudomonas aeruginosa ATCC 27853; S=Susceptible; assay type: functional, organism-based; in short: as §5

Compound: NC[C@H]1O[C@H](O[C@H]2[C@H](O)[C@@H](O[C@H]3O[C@H](CO)[C@@H](O)[C@H](N)[C@H]3O)[C@H](N)C[C@@H]2N)[C@H](N)C[C@@H]1O [TOBRAMYCIN]
- MIC (Pseudomonas aeruginosa [1]): 1 µg/mL (≈ 2.14 µM)
- MIC (Pseudomonas aeruginosa [2]): 0.5 µg/mL (≈ 1.07 µM)
- MIC (Pseudomonas aeruginosa [3]): 100 µg/mL (≈ 214 µM)
- MIC (Pseudomonas aeruginosa [4]): 2 µg/mL (≈ 4.28 µM)
- MIC (Pseudomonas aeruginosa [5]): 50 µg/mL (≈ 107 µM)
- MIC (Pseudomonas aeruginosa [6]): 0.5 µg/mL (≈ 1.07 µM)
- MIC (Pseudomonas aeruginosa [7]): 0.25 µg/mL (≈ 0.535 µM)
- MIC (Pseudomonas aeruginosa [8]): 1 µg/mL (≈ 2.14 µM)
- MIC (Escherichia coli): 1 µg/mL (≈ 2.14 µM)
- MIC (Pseudomonas aeruginosa [9]): 0.5 µg/mL (≈ 1.07 µM)
- MIC (Staphylococcus aureus [10]): > 64 µg/mL
- MIC (Pseudomonas aeruginosa [11]): 100 µg/mL (≈ 214 µM)
- MIC (Pseudomonas aeruginosa [12]): 1 µg/mL (≈ 2.14 µM)
- MIC (Pseudomonas aeruginosa [13]): 6.3 µg/mL (≈ 13.5 µM)
- MIC (Pseudomonas aeruginosa [14]): > 200 µg/mL
- MIC (Pseudomonas aeruginosa [15]): 100 µg/mL (≈ 214 µM)
- MIC (Pseudomonas aeruginosa [16]): > 32 µg/mL
- MIC (Pseudomonas aeruginosa [17]): 1 µg/mL (≈ 2.14 µM)
- MIC (Enterococcus faecalis): 32 µg/mL (≈ 68.4 µM)
- MIC (Pseudomonas aeruginosa [18]): 50 µg/mL (≈ 107 µM)
- MIC (Pseudomonas aeruginosa [19]): 1 µg/mL (≈ 2.14 µM)
- MIC (Staphylococcus aureus [20]): 1 µg/mL (≈ 2.14 µM)
- MIC (Pseudomonas aeruginosa [21]): 1 µg/mL (≈ 2.14 µM)

Compound: CN(C)[C@@H]1C(O)=C(C(N)=O)C(=O)[C@@]2(O)C(O)=C3C(=O)c4c(O)cccc4[C@@](C)(O)[C@H]3C[C@@H]12
- Activity (Pseudomonas aeruginosa [22]): Resistant
- Activity (Pseudomonas aeruginosa [23]): Resistant
- Activity (Pseudomonas aeruginosa [24]): Resistant
- Activity (Pseudomonas aeruginosa [25]): Resistant
- Activity (Pseudomonas aeruginosa [26]): Resistant
- Activity (Pseudomonas aeruginosa [27]): Resistant
- Activity (Pseudomonas aeruginosa [28]): Resistant
- Activity (Pseudomonas aeruginosa [29]): Resistant
- Activity (Pseudomonas aeruginosa [30]): Resistant
- Activity (Pseudomonas aeruginosa [31]): Partial resistance
- Activity (Pseudomonas aeruginosa [32]): Resistant
- Activity (Pseudomonas aeruginosa [33]): Resistant
- Activity (Pseudomonas aeruginosa [34]): Resistant
- Activity (Pseudomonas aeruginosa [35]): Resistant
- Activity (Pseudomonas aeruginosa [36]): Resistant
- Activity (Pseudomonas aeruginosa [37]): Resistant
- Activity (Pseudomonas aeruginosa [38]): Susceptible
